Results on three compounds are retold here after ChEMBL document CHEMBL4196194, “De Novo Design of α-Helical Lipopeptides Targeting Viral Fusion Proteins: A Promising Strategy for Relatively Broad-Spectrum Antiviral Drug Discovery” (J Med Chem, 2018).

The subject of data set [1] is Middle East respiratory syndrome-related coronavirus. In words: Antiviral activity against MERS-CoV pseudovirus infected in human HuH7 cells treated with 30 mins pre-treated pseudovirus/compopund mixture and measured after 48 hrs by luciferase reporter assay. The class given is functional, organism-based. In a few lines: (§1)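 Serially diluted peptide premixed with MERS-CoV pseudovirus 30 min at 37 °C, then added to Huh-7 cells; medium replaced at 12 h postinfection and cells cultured a further 48 h at 37 °C before luciferase read-out.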
In general terms: A reporter such as luciferase makes a cellular process visible.

For data set [2] the test system is unchanged. Kind of data set: Antiviral activity against MERS-CoV pseudovirus infected in human HuH7 cells treated with 30 mins pre-treated pseudovirus/compopund mixture up to 40 uM and measured after 48 hrs by luciferase reporter assay. The format is functional, organism-based. In a few lines:
as §1

The subject of a further data set is Lipid bilayer. Kind of data set: Binding affinity to POPC LUV liposome system at 15 uM. In outline:
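Isothermal titration calorimetry at 25 °C. POPC large unilamellar vesicles (13 mM in the syringe) were titrated into peptide in the cell (15 μM) over 20 injections, 120 s apart, with stirring at 750 rpm. The binding constant was derived from the heat released during peptide–lipid binding.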

The test system of data set [3] is Influenza A virus. In words: Antiviral activity against Influenza A virus (A/Puerto Rico/8/1934(H1N1)) infected in HEK293T cells assessed as inhibition of viral replicon activity up to 40 uM incubated for 30 hrs by dual-Glo luciferase assay. The format is functional, organism-based. In a few lines:
(§2)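 HEK293T cells (2.5 × 10^4/well) transfected with plasmids for NP, PB1, PB2, PA plus p0LN-S-Luc firefly and pRL-SV40 Renilla reporters; serially diluted compound added 6 h post-transfection, luciferase read after 30 h by Dual-Glo. Activity = firefly/Renilla ratio; % inhibition normalized to positive and negative controls, curve-fitted; three independent measurements.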
(In antiviral work, replicon cells carry a viral genome segment that copies itself.)

For data set [4], the system named is Influenza A virus. The note with it: Hong Kong/8/1968(H3N2), 0.1 to 1000 uM.
For data set [5], the system named is Influenza A virus. Kind of data set: Inhibition of influenza A virus infected in MDCK cells assessed as inhibition of viral load treated with compound at 0 to 10 hrs post-infection by RT-qPCR method based time of addition assay. The class given is functional. In a few lines:
(§3)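 MDCK cells (2.0 × 10^5/well) washed with PBS, virus adsorbed (MOI 0.05) 60 min at 4 °C, washed, then compound present only during 0–10, 0–2, 2–5, 5–8 or 8–10 h postinfection; cultured in fresh medium to 10 h, total RNA extracted, viral load by absolute one-step RT-qPCR; triplicate, versus PBS control.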

Data set [6] has as its system Influenza A virus. Kind of data set: Inhibition of influenza A virus infected in MDCK cells assessed as inhibition of viral load treated with compound at 2 to 5 hrs post-infection by RT-qPCR method based time of addition assay. The format is functional, organism-based. In a few lines:
as §3
(In qPCR the cycle at which signal appears reflects the starting amount.)

Data set [7] relates to Influenza A virus. Kind of data set: Inhibition of influenza A virus infected in MDCK cells assessed as inhibition of viral load treated with compound at 5 to 8 hrs post-infection by RT-qPCR method based time of addition assay. The class given is functional, organism-based. In a few lines: as §3
Data set [8] concerns Influenza A virus. The note with it: A/Puerto Rico/8/1934(H1N1), 0.1 to 1000 uM.
For data set [9], the system named is Influenza A virus. Kind of data set: Inhibition of influenza A virus infected in MDCK cells assessed as inhibition of viral load treated with compound at 0 to 2 hrs post-infection by RT-qPCR method based time of addition assay. The format is functional. In a few lines:
as §3

Data set [10] has as its system Influenza A virus. In words: Antiviral activity against influenza A virus assessed as inhibition of viral replicon activity incubated for 30 hrs by firefly luciferase reporter gene assay. The format is functional, organism-based. In a few lines:
as §2

The nature of data set [11]: Inhibition of MERS-CoV spike protein-mediated cell-cell fusion in 293T/MERS/EGPF cells assessed as reduction in cell fusion incubated for 4 hrs by inverted fluorescence microscopy. The format is cell-based, Middle East respiratory syndrome-related coronavirus. In a few lines: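 Huh-7 cells expressing DPP4 plated 5 × 10^4/well, 5 h at 37 °C; serially diluted peptide added, then 293T cells carrying MERS-CoV S and EGFP (or EGFP-only control cells), 1 × 10^4/well. After 4 h coculture at 37 °C, fused and unfused effector cells counted by fluorescence microscopy.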

The nature of data set [12]: Cytotoxicity in human HuH7 cells assessed as reduction in cell viability incubated for 48 hrs by CCK8 assay. The class given is cell-based, Huh-7. In outline:
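Huh-7 cells (1 × 10^5 cells/mL suspension seeded) grown 12 h at 37 °C, 5% CO2, then serially diluted peptide added for 48 h; untreated blank and Triton X-100 controls. CCK-8 added for 2 h, absorbance at 450 nm.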

Data set [13] has as its system Influenza A virus. Kind of data set: Antiviral activity against influenza A virus Hong Kong/8/1968(H3N2) infected in HEK293T cells assessed as inhibition of viral replicon activity up to 20 uM incubated for 30 hrs by dual-Glo luciferase assay. The format is functional, organism-based. In outline: as §2
Data set [14] has as its system Influenza A virus. Kind of data set: Antiviral activity against Influenza A virus (A/Puerto Rico/8/1934(H1N1)) infected in HEK293T cells assessed as inhibition of viral replicon activity up to 20 uM incubated for 30 hrs by dual-Glo luciferase assay. The class given is functional, organism-based. In outline:
as §2

Active and inactive are the calls of the source. No cut-off for these calls is given here. Where a SMILES comes first, the peptide text is derived from it. [ ]: non-standard residue; d: D form. βAla = NCCC(=O)O Where only a bound is given, the exact number is not on record here.

As for `CC[C@H](C)[C@H](NC(C)=O)C(=O)N[C@@H](CCC(=O)O)C(=O)N[C@@H](CCC(=O)O)C(=O)N[C@H](C(=O)N[C@@H](CCC(N)=O)C(=O)N[C@@H](CCCCN)C(=O)N[C@@H](CCCCN)C(=O)N[C@H](C(=O)N[C@@H](CCC(=O)O)C(=O)N[C@@H](CCC(=O)O)C(=O)N[C@H](C(=O)N[C@@H](CCC(N)=O)C(=O)N[C@@H](CCCCN)C(=O)N[C@@H](CCCCN)C(=O)N[C@H](C(=O)N[C@@H](CCC(=O)O)C(=O)N[C@@H](CCC(=O)O)C(=O)N[C@H](C(=O)N[C@@H](CCC(N)=O)C(=O)N[C@@H](CCCCN)C(=O)N[C@@H](CCCCN)C(=O)N[C@H](C(=O)N[C@@H](CCC(=O)O)C(=O)N[C@@H](CCC(=O)O)C(=O)N[C@H](C(=O)N[C@@H](CCC(N)=O)C(=O)N[C@@H](CCCCN)C(=O)N[C@@H](CCCCN)C(=O)N[C@H](C(=O)N[C@@H](CCC(=O)O)C(=O)N[C@@H](CCC(=O)O)C(=O)N[C@H](C(=O)N[C@@H](CCC(N)=O)C(=O)N[C@@H](CCCCN)C(=O)N[C@@H](CCCCN)C(=O)NCCC(=O)N[C@@H](CCCCNC(C)=O)C(N)=O)[C@@H](C)CC)[C@@H](C)CC)[C@@H](C)CC)[C@@H](C)CC)[C@@H](C)CC)[C@@H](C)CC)[C@@H](C)CC)[C@@H](C)CC)[C@@H](C)CC` (Ac-IEEIQKKIEEIQKKIEEIQKKIEEIQKKIEEIQKK[βAla]K(Ac)-NH2), the outcome (in data set [1]; in [2]; with Lipid bilayer) was inactive. Also, the inhibition result in the data set on Influenza A virus [3] was “inactive”.
The IC50 is the concentration at which inhibition is half-maximal. For `NC(=O)c1nc(F)cnc1O`, the inhibition entry in the data set with Influenza A virus [4] and in the data set with Influenza A virus [8] was “inactive” throughout. Further, the inhibition entry with Influenza A virus [5], in the data set on Influenza A virus [6], in the data set on Influenza A virus [7] and in the data set with Influenza A virus [9] was “Active” in each case. The concentration for half-maximal inhibition (IC50) in the data set with Influenza A virus [10] turned out to be 26.2 µM. Also, in the data set on Influenza A virus [10], the inhibition result is “Dose-dependent effect”.
Broadly, the EC50 is the midpoint of the concentration-response curve. One may read the CC50 as the concentration at which the toxic effect on the cells reaches its halfway point. Consider `CC[C@H](C)[C@H](NC(=O)[C@H](Cc1ccc(O)cc1)NC(=O)[C@H](CO)NC(=O)[C@H](CCC(=O)O)NC(=O)[C@H](CCC(=O)O)NC(=O)[C@H](CC(C)C)NC(=O)[C@H](CCCCN)NC(=O)[C@H](CCCCN)NC(=O)[C@@H](NC(=O)[C@@H](NC(=O)[C@H](CCC(=O)O)NC(=O)[C@H](CCC(=O)O)NC(=O)[C@H](CC(C)C)NC(=O)[C@H](CCCCN)NC(=O)[C@H](CCCCN)NC(=O)[C@H](CCSC)NC(=O)[C@H](CCC(=O)O)NC(=O)[C@H](Cc1ccc(O)cc1)NC(=O)[C@H](CCC(=O)O)NC(=O)[C@H](CC(C)C)NC(=O)[C@H](CC(=O)O)NC(=O)[C@H](CC(C)C)NC(=O)[C@H](CC(C)C)NC(=O)[C@@H](NC(=O)[C@@H](NC(=O)[C@H](CC(N)=O)NC(=O)[C@@H](NC(=O)[C@H](CCC(N)=O)NC(=O)[C@@H](NC(=O)[C@H](CC(C)C)NC(=O)[C@H](CO)NC(C)=O)[C@@H](C)O)[C@@H](C)CC)[C@@H](C)O)[C@@H](C)O)C(C)C)C(C)C)C(=O)N[C@@H](CC(=O)O)C(=O)N[C@@H](CC(C)C)C(=O)N[C@@H](CCCCN)C(=O)N[C@@H](CCC(=O)O)C(=O)N[C@@H](CC(C)C)C(N)=O`, for which the concentration for a half-maximal effect (EC50) in data set [11] stood at 0.15 µM. Also, in data set [12], the CC50 at 48 h was > 100 µM. Besides, the result in the data set on Influenza A virus [13] and in the data set with Influenza A virus [14] was inactive.
